The record followed here is ChEMBL document CHEMBL1149849, “Capnellenes from the Formosan soft coral Capnella imbricata” (2008).

Active and inactive are the calls of the source. No cut-off for these calls is given here.

In assay [1] the test system is RAW264.7. The assay can be described thus: Antiinflammatory activity against LPS-stimulated mouse RAW264.7 cells assessed as reduction of COX2 level at 10 uM after 16 hrs by DC protein assay. In kind it is functional. The method in brief:
(§1)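 RAW264.7 cells activated with E. coli LPS (0.01 µg/mL) for 16 h with or without test compound. Cells washed in ice-cold PBS, lysed, and centrifuged at 20000g, 30 min, 4 °C. Supernatant protein measured by DC assay (Lowry-modified); equal protein loaded for SDS-PAGE, transferred to PVDF, blocked, and probed 180 min with anti-iNOS or anti-COX-2 (1:1000). Levels reported relative to LPS-only control.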

In assay [2] the test system is RAW264.7. Briefly: Antiinflammatory activity against LPS-stimulated mouse RAW264.7 cells assessed as reduction of iNOS level at 10 uM after 16 hrs by DC protein assay. In kind it is functional. An outline of the steps: as §1

On to `C=C1[C@@H](OC(C)=O)C[C@H]2C[C@]3(C)CCC(C)(C)[C@@H]3[C@@]12O`, for which the Activity is 62.9 in the assay on RAW264.7 [1] and 54.4 with RAW264.7 [2].

Consider `C=C1C(=O)C[C@H]2C[C@]3(C)CCC(C)(C)[C@@H]3[C@@]12O`, for which the outcome with RAW264.7 [1] was inactive. Besides, the Activity in the assay on RAW264.7 [2] worked out at 34.8.

For `CC1(C)CC[C@@]2(C)C[C@@H]3CC(=O)C(CO)=C3[C@@H]12`, the outcome in the assay on RAW264.7 [1] and in the assay with RAW264.7 [2] was inactive.

In the case of `C=C1[C@H]2[C@@H](C[C@@H]1O)C[C@]1(C)CCC(C)(C)[C@H]21`, the result in the assay on RAW264.7 [1] and in the assay on RAW264.7 [2] was inactive.

On to `C=C1[C@@H](O)C[C@H]2C[C@]3(C)CCC(C)(C)[C@@H]3[C@@]12O`, for which the Activity in the assay on RAW264.7 [1] is reported as 24.8; in the assay on RAW264.7 [2] it was 1.2.

Regarding `C=C1[C@H]2[C@@H](C[C@@H]1O)C[C@]1(C)CC[C@](C)(CO)[C@H]21`, the outcome in the assay with RAW264.7 [1] and with RAW264.7 [2] was inactive.

On to `C=C1[C@@H](O)C[C@H]2C[C@]3(CO)CCC(C)(C)[C@@H]3[C@@]12O`, for which the result with RAW264.7 [1] and in the assay on RAW264.7 [2] was inactive.

In the case of `C=C1[C@@H](OC(C)=O)C[C@H]2C[C@]3(C)CCC(C)(C)[C@@H]3[C@@]12OC(C)=O`, the result with RAW264.7 [1] and in the assay on RAW264.7 [2] was inactive.

Turning to `C=C1[C@H]2[C@@H](C[C@@H]1OC(C)=O)C[C@]1(C)CCC(C)(C)[C@H]21`, the result in the assay with RAW264.7 [1] and in the assay on RAW264.7 [2] was inactive.
